Assay results collected from several papers.
Target: Histone deacetylase 8 (HDAC8, Homo sapiens, UniProt Q9BY41)
Read-out: enzyme activity
Mode: inhibitor
One construct used (Q9BY41 1-377): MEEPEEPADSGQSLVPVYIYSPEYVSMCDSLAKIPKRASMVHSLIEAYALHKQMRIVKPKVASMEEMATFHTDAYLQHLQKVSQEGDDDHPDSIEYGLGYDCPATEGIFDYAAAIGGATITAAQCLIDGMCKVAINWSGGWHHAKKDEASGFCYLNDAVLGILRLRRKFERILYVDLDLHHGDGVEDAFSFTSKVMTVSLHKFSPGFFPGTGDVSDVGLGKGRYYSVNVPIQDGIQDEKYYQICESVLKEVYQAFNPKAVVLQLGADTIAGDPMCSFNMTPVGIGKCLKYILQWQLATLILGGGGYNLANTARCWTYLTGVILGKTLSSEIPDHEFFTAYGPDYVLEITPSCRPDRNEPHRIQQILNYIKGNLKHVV

Structure (SMILES)	test	IC50
CCCON(Cc1ccc(C(=O)NO)cc1)C(=O)Nc1ccccc1	fluorescence	4.64 µM
CCCC[C@H](NC(=O)[C@H](C)c1c(C)[nH]c2ccc(O)cc12)c1ncc(-c2cc3ccccc3nc2OC)[nH]1	–	> 45 µM
O=c1c(O)c(-c2ccc(O)c(O)c2)oc2cc(O)cc(O)c12	–	7.72 µM
CCCON(Cc1ccc(C(=O)NO)cc1)C(=O)Nc1ccc(N(C)C)cc1	fluorescence	4.46 µM
Nc1ccc(-c2ccncc2)cc1NC(=O)N1CCCC1	–	> 33.3 µM
O=C(CCCCCCC(=O)N[c-]1cccc1)NO.[Fe+2].c1cc[cH-]c1	fluorescence	1.36 µM
O=C(/C=C/c1ccc(O)c(O)c1)O[C@@H]1C[C@](O)(C(=O)O)C[C@@H](O)[C@H]1O	–	8.62 µM
CC(C)C[C@H]1CC(=O)N2CCC[C@H]2C(=O)N[C@@H](CCCCCC(=O)NO)C(=O)N[C@@H](Cc2c[nH]c3ccccc23)C(=O)N1	–	0.18 µM
